{"source": "ChEMBL document CHEMBL5137084", "about": "(J Med Chem, 2022)", "key": {"[1]": {"assay": "Metabolic stability of the compound in carboxylesterase 1 knockout mouse brain assessed as parent compound remaining at 10 uM measured after 1 hr in by UPLC analysis", "format": "ADME, tissue-based", "summary_of_the_method": "(§1)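 Plasma, or liver or brain homogenised 10-fold in 0.1 M potassium phosphate buffer, from CES1−/− mice. Spiked with 10 μM prodrug (final) and shaken at 37 °C for 1 h, in triplicate. Samples at 0 and 1 h were quenched with three volumes of acetonitrile containing losartan. Intact prodrug was measured by UHPLC-orbitrap MS and expressed as % remaining, mean ± SE.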"}, "[2]": {"assay": "Metabolic stability of the compound in carboxylesterase 1 knockout mouse liver assessed as parent compound remaining at 10 uM measured after 1 hr in by UPLC analysis", "format": "ADME, tissue-based", "summary_of_the_method": "as §1"}, "[3]": {"assay": "Metabolic stability of the compound in carboxylesterase 1 knockout mouse plasma assessed as parent compound remaining at 10 uM measured after 1 hr in by UPLC analysis", "format": "ADME, cell-free", "summary_of_the_method": "as §1"}, "[4]": {"assay": "Prodrug conversion in carboxylesterase 1 knockout C57BL/6 mouse plasma assessed as increase in 2,6-Dimethoxy-4-(4-phenyl-5-thiophen-2-yl-1H-imidazol-2-yl)phenol release at 16.62 mg/kg, po administered as single dose measured after 2 hrs by LC-MS/MS analysis", "format": "ADME, organism-based", "details": "in vivo"}, "[5]": {"assay": "Prodrug conversion in carboxylesterase 1 knockout C57BL/6 mouse brain assessed as increase in 2,6-Dimethoxy-4-(4-phenyl-5-thiophen-2-yl-1H-imidazol-2-yl)phenol release at 16.62 mg/kg, po administered as single dose measured after 2 hrs by LC-MS/MS analysis", "format": "ADME, organism-based", "details": "in vivo"}, "[6]": {"assay": "Ratio of prodrug conversion in carboxylesterase 1 knockout C57BL/6 mouse brain to plasma assessed as 2,6-Dimethoxy-4-(4-phenyl-5-thiophen-2-yl-1H-imidazol-2-yl)phenol release at 16.62 mg/kg, po administered as single dose measured after 2 hrs by LC-MS/MS analysis", "format": "ADME, organism-based"}, "[7]": {"assay": "Stability in carboxylesterase 1 knockout C57BL/6 mouse plasma assessed as intact compound level at 16.62 mg/kg, po administered as single dose measured upto 8 hrs by LC-MS/MS analysis", "format": "ADME, organism-based", "details": "read-out: Stability"}, "[8]": {"assay": "Stability in carboxylesterase 1 knockout C57BL/6 mouse brain assessed as intact compound level at 16.62 mg/kg, po administered as single dose measured upto 8 hrs by LC-MS/MS analysis", "format": "ADME, organism-based", "details": "read-out: Stability"}, "[9]": {"assay": "Tmax in carboxylesterase 1 knockout C57BL/6 mouse plasma at 16.62 mg/kg, po administered as single dose measured upto 8 hrs by LC-MS/MS analysis", "format": "ADME, organism-based"}, "[10]": {"assay": "Tmax in carboxylesterase 1 knockout C57BL/6 mouse brain at 16.62 mg/kg, po administered as single dose measured upto 8 hrs by LC-MS/MS analysis", "format": "ADME, organism-based"}, "[11]": {"assay": "Half life in carboxylesterase 1 knockout C57BL/6 mouse plasma at 16.62 mg/kg, po administered as single dose measured upto 8 hrs by LC-MS/MS analysis", "format": "ADME, organism-based"}, "[12]": {"assay": "Half life in carboxylesterase 1 knockout C57BL/6 mouse brain at 16.62 mg/kg, po administered as single dose measured upto 8 hrs by LC-MS/MS analysis", "format": "ADME, organism-based"}, "[13]": {"assay": "Prodrug conversion in carboxylesterase 1 knockout C57BL/6 mouse plasma assessed as Cmax of 2,6-Dimethoxy-4-(4-phenyl-5-thiophen-2-yl-1H-imidazol-2-yl)phenol at 16.62 mg/kg, po administered as single dose measured upto 8 hrs by LC-MS/MS analysis", "format": "ADME, organism-based", "parameters": "time < 8 hrs, dose 16.62 mg/kg, route po", "details": "in vivo"}, "[14]": {"assay": "Prodrug conversion in carboxylesterase 1 knockout C57BL/6 mouse brain assessed as Cmax of 2,6-Dimethoxy-4-(4-phenyl-5-thiophen-2-yl-1H-imidazol-2-yl)phenol at 16.62 mg/kg, po administered as single dose measured upto 8 hrs by LC-MS/MS analysis", "format": "ADME, organism-based", "parameters": "dose 16.62 mg/kg, time < 8 hrs, route po", "details": "in vivo"}, "[15]": {"assay": "Prodrug conversion in carboxylesterase 1 knockout C57BL/6 mouse plasma assessed as AUC of 2,6-Dimethoxy-4-(4-phenyl-5-thiophen-2-yl-1H-imidazol-2-yl)phenol at 16.62 mg/kg, po administered as single dose measured upto 8 hrs by LC-MS/MS analysis", "format": "ADME, organism-based", "parameters": "time < 8 hrs, dose 16.62 mg/kg, route po", "details": "in vivo"}, "[16]": {"assay": "Prodrug conversion in carboxylesterase 1 knockout C57BL/6 mouse brain assessed as AUC of 2,6-Dimethoxy-4-(4-phenyl-5-thiophen-2-yl-1H-imidazol-2-yl)phenol at 16.62 mg/kg, po administered as single dose measured upto 8 hrs by LC-MS/MS analysis", "format": "ADME, organism-based", "parameters": "dose 16.62 mg/kg, time < 8 hrs, route po", "details": "in vivo"}, "Mus musculus": {"system": "Mus musculus", "assay": "Antiinflammatory activity against GFAP-EGFP transgenic mouse model assessed as as inhibition of GFP-labeled extracellular vesicle release at 3 to 10 mg/kg, po pretreated with compound for 30 mins followed by IL-1beta injection measured after 4 hrs", "format": "functional, organism-based", "details": "dose 3-10 mg/kg", "summary_of_the_method": "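Euthanized 4 h later. Platelet-free plasma was prepared and GFP+ EVs were captured on anti-GFP antibody-coupled magnetic beads and counted by particle tracking, blinded. Mean ± SEM, one-way ANOVA with Tukey.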"}, "[17]": {"assay": "Protein binding in mouse plasma assessed as free fraction at 3 to 10 mg/kg, po by ultrafiltration assay", "format": "ADME, organism-based", "details": "dose 3-10 mg/kg"}}, "note": "Active and inactive are the calls of the source. The calls are words filed in the database; no cut-off is given here."}
{"smiles": "CCC1CC(N2CCCCC2)CC(CC)N1C(=O)Oc1c(OC)cc(-c2nc(-c3ccccc3)c(-c3cccs3)[nH]2)cc1OC", "note": "(stereo not drawn)", "values": [{"measurement": "Stability", "setting": "[1]", "value": 100, "unit": "%"}, {"measurement": "Stability", "setting": "[2]", "value": 100, "unit": "%"}, {"measurement": "Stability", "setting": "[3]", "value": 92, "unit": "%"}, {"measurement": "Drug metabolism", "setting": "[4]", "value": 189.3, "unit": "nM"}, {"measurement": "Drug metabolism", "setting": "[5]", "value": 61.5, "unit": "nM"}, {"measurement": "BPR", "setting": "[6]", "value": 0.24}, {"measurement": "concentration at 8 h", "setting": "[7]", "value": 283, "unit": "nM"}, {"measurement": "concentration at 8 h", "setting": "[8]", "value": 35.2, "unit": "nM"}, {"measurement": "Tmax", "setting": "[9]", "value": 2, "unit": "h"}, {"measurement": "Tmax", "setting": "[10]", "value": 2, "unit": "h"}, {"measurement": "half-life", "setting": "[11]", "value": 2.7, "unit": "h"}, {"measurement": "half-life", "setting": "[12]", "value": 1.8, "unit": "h"}, {"measurement": "Cmax", "setting": "[13]", "value": 190, "unit": "pmol·h/g"}, {"measurement": "Cmax", "setting": "[14]", "value": 69, "unit": "pmol·h/g"}, {"measurement": "AUC", "setting": "[15]", "value": 1047, "unit": "pmol·h/g"}, {"measurement": "AUC", "setting": "[16]", "value": 247, "unit": "pmol·h/g"}, {"measurement": "Activity", "setting": "Mus musculus", "value": "Active"}, {"measurement": "fraction unbound", "setting": "[17]", "value": 0.9}]}
